Experimental data from ChEMBL document CHEMBL3739417, “Synthesis and biological evaluation of novel 4,5-disubstituted 2H-1,2,3-triazoles as cis-constrained analogues of combretastatin A-4” (2015).

Columns and labels:
Assay type in all cases: functional
U-251 = experiment: Growth inhibition of human U251 cells after 48 hrs by sulforhodamine B assay; details: U-251, 48 h
In short: (§1)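 NCI-60 panel screen by SRB assay (Rubinstein method). Percentage growth taken from optical density of SRB colour, read before and 48 hrs after exposure to compound or vehicle control. All analogues first screened at 10^-5 M. Analogues giving 60% growth inhibition at that level in at least eight lines then went to a five-concentration dose-response study.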

[1] = Growth inhibition of human LOXIMVI cells after 48 hrs by sulforhodamine B assay; details: LOX IMVI; in short: as §1
[2] = Growth inhibition of human SNB75 cells after 48 hrs by sulforhodamine B assay; details: SNB-75, 48 h; in short: as §1
[3] = Growth inhibition of human SF295 cells after 48 hrs by sulforhodamine B assay; details: SF-295, 48 h; in short: as §1
[4] = Growth inhibition of human SF268 cells after 48 hrs by sulforhodamine B assay; details: SF-268, 48 h; in short: as §1
[5] = Growth inhibition of human SW620 cells after 48 hrs by sulforhodamine B assay; details: SW-620, 48 h; in short: as §1
KM12 = experiment: Growth inhibition of human KM12 cells after 48 hrs by sulforhodamine B assay; details: KM12, 48 h; in short: as §1
HT-29 = experiment: Growth inhibition of human HT-29 cells after 48 hrs by sulforhodamine B assay; details: HT-29, 48 h; in short: as §1
[6] = Growth inhibition of human HCT15 cells after 48 hrs by sulforhodamine B assay; details: HCT-15, 48 h; in short: as §1
[7] = Growth inhibition of human HCC2998 cells after 48 hrs by sulforhodamine B assay; details: HCC 2998, 48 h; in short: as §1
[8] = Growth inhibition of human COLO205 cells after 48 hrs by sulforhodamine B assay; details: COLO 205, 48 h; in short: as §1
NCI-H460 = experiment: Growth inhibition of human NCI-H460 cells after 48 hrs by sulforhodamine B assay; details: NCI-H460, 48 h; in short: as §1
NCI-H23 = experiment: Growth inhibition of human NCI-H23 cells after 48 hrs by sulforhodamine B assay; details: NCI-H23, 48 h; in short: as §1
[9] = Growth inhibition of human HOP62 cells after 48 hrs by sulforhodamine B assay; details: HOP-62, 48 h; in short: as §1
A549 = experiment: Growth inhibition of human A549/ATCC cells after 48 hrs by sulforhodamine B assay; details: A549, 48 h; in short: as §1
SR = experiment: Growth inhibition of human SR cells after 48 hrs by sulforhodamine B assay; in short: as §1
[10] = Growth inhibition of human RPMI8226 cells after 48 hrs by sulforhodamine B assay; details: RPMI-8226, 48 h; in short: as §1
[11] = Growth inhibition of human MOLT4 cells after 48 hrs by sulforhodamine B assay; details: MOLT-4, 48 h; in short: as §1
K562 = experiment: Growth inhibition of human K562 cells after 48 hrs by sulforhodamine B assay; details: K562, 48 h; in short: as §1
[12] = Growth inhibition of human HL-60(TB) cells after 48 hrs by sulforhodamine B assay; details: HL-60, 48 h; in short: as §1
CCRF-CEM = experiment: Growth inhibition of human CCRF-CEM cells after 48 hrs by sulforhodamine B assay; in short: as §1
MDA-MB-435 = experiment: Growth inhibition of human MDA-MB-435 cells after 48 hrs by sulforhodamine B assay; details: MDA-MB-435, 48 h
In short: (§2)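 NCI-60 sulforhodamine B screen. Compounds were first tested at a single dose of 10⁻⁵ M; hits, defined as ≥60% growth inhibition in at least eight lines, went on to a five-concentration dose–response. SRB optical density was read before and 48 h after exposure to compound or vehicle. Percentage growth was calculated from OD.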

SK-MEL-2 = experiment: Growth inhibition of human SK-MEL-2 cells after 48 hrs by sulforhodamine B assay; details: SK-MEL-2, 48 h; in short: as §1
[13] = Growth inhibition of human IGROV1 cells after 48 hrs by sulforhodamine B assay; details: IGROV-1, 48 h; in short: as §1
[14] = Growth inhibition of human OVCAR3 cells after 48 hrs by sulforhodamine B assay; details: OVCAR-3, 48 h; in short: as §2
[15] = Growth inhibition of human NCI-ADR-RES cells after 48 hrs by sulforhodamine B assay; in short: as §1
[16] = Growth inhibition of human SKOV3 cells after 48 hrs by sulforhodamine B assay; details: SK-OV-3, 48 h; in short: as §1
786-0 = experiment: Growth inhibition of human 786-0 cells after 48 hrs by sulforhodamine B assay; details: 786-0, 48 h; in short: as §1
A498 = experiment: Growth inhibition of human A498 cells after 48 hrs by sulforhodamine B assay; details: A498, 48 h; in short: as §2
ACHN = experiment: Growth inhibition of human ACHN cells after 48 hrs by sulforhodamine B assay; in short: as §1
CAKI-1 = experiment: Growth inhibition of human CAKI-1 cells after 48 hrs by sulforhodamine B assay; details: CAKI-1, 48 h; in short: as §1
[17] = Growth inhibition of human UO31 cells after 48 hrs by sulforhodamine B assay; details: UO-31, 48 h; in short: as §1
[18] = Growth inhibition of human PC3 cells after 48 hrs by sulforhodamine B assay; details: PC-3, 48 h; in short: as §1
[19] = Growth inhibition of human DU145 cells after 48 hrs by sulforhodamine B assay; details: DU-145, 48 h; in short: as §1
MCF7 = experiment: Growth inhibition of human MCF7 cells after 48 hrs by sulforhodamine B assay; details: MCF7, 48 h; in short: as §1
MDA-MB-231 = experiment: Growth inhibition of human MDA-MB-231 cells after 48 hrs by sulforhodamine B assay; details: MDA-MB-231, 48 h; in short: as §1
MDA-MB-468 = experiment: Growth inhibition of human MDA-MB-468 cells after 48 hrs by sulforhodamine B assay; details: MDA-MB-468, 48 h; in short: as §1
[20] = read-out: LD50 (the source's name)

COc1cc(-c2n[nH]nc2-c2ccc3c(c2)OCCO3)cc(OC)c1OC
GI50 (U-251): 20 nM | CC50 (U-251; [20]): > 100000 nM | GI50 [1]: 18 nM | CC50 [1, 20]: > 100000 nM | GI50 [2]: < 10 nM | CC50 [2, 20]: > 100000 nM | GI50 [3]: < 10 nM | CC50 [3, 20]: > 100000 nM | GI50 [4]: 69 nM | CC50 [4, 20]: > 100000 nM | GI50 [5]: < 10 nM | LD50 (concentration killing 50% of cells) [5]: > 100 µM | GI50 (KM12): < 10 nM | LC50 (concentration killing 50% of cells) (KM12; read-out: LD50): > 100000 nM | GI50 (HT-29): 25 nM | LC50 (concentration killing 50% of cells) (HT-29; read-out: LD50): > 100000 nM | GI50 [6]: < 10 nM | CC50 [6, 20]: > 100000 nM | GI50 [7]: 39 nM | CC50 [7, 20]: > 100000 nM | GI50 [8]: 27 nM | CC50 [8, 20]: > 100000 nM | GI50 (NCI-H460): 25 nM | CC50 (NCI-H460; [20]): > 100000 nM | GI50 (NCI-H23): 48 nM | LC50 (concentration giving 50% cell kill) (NCI-H23; read-out: LD50): > 100000 nM | GI50 [9]: 18 nM | LC50 (concentration killing 50% of cells) ([9]; read-out: LD50): > 100000 nM | GI50 (A549): 23 nM | CC50 (A549; [20]): > 100000 nM | GI50 (SR): < 10 nM | LC50 (concentration giving 50% net cell kill) (SR; read-out: LD50): > 100000 nM | GI50 [10]: 33 nM | CC50 [10, 20]: > 100000 nM | GI50 [11]: 40 nM | CC50 [11, 20]: > 100000 nM | GI50 (K562): < 10 nM | CC50 (K562; [20]): > 100000 nM | GI50 [12]: 19 nM | CC50 [12, 20]: > 100000 nM | GI50 (CCRF-CEM): 34 nM | LC50 (concentration killing 50% of cells) (CCRF-CEM; read-out: LD50): > 100000 nM | GI50 (MDA-MB-435): < 10 nM | LC50 (concentration killing 50% of cells) (MDA-MB-435; read-out: LD50): > 100000 nM | GI50 (SK-MEL-2): < 10 nM | CC50 (SK-MEL-2; [20]): > 100000 nM | GI50 [13]: 33 nM | CC50 [13, 20]: > 100000 nM | GI50 [14]: < 10 nM | LC50 (concentration giving 50% net cell kill) ([14]; read-out: LD50): > 100000 nM | GI50 [15]: < 10 nM | CC50 [15, 20]: > 100000 nM | GI50 [16]: < 10 nM | LC50 (concentration killing 50% of cells) ([16]; read-out: LD50): > 100000 nM | GI50 (786-0): < 10 nM | LC50 (concentration killing 50% of cells) (786-0; read-out: LD50): > 100000 nM | GI50 (A498): 10 nM | LC50 (50% net cell kill) (A498; read-out: LD50): > 100000 nM | GI50 (ACHN): < 10 nM | CC50 (ACHN; [20]): > 100000 nM | GI50 (CAKI-1): < 10 nM | CC50 (CAKI-1; [20]): > 100000 nM | GI50 [17]: < 10 nM | LC50 (concentration killing 50% of cells) ([17]; read-out: LD50): > 100000 nM | GI50 [18]: 18 nM | CC50 [18, 20]: > 100000 nM | GI50 [19]: 25 nM | CC50 [19, 20]: > 100000 nM | GI50 (MCF7): < 10 nM | CC50 (MCF7; [20]): > 100000 nM | GI50 (MDA-MB-231): 44 nM | CC50 (MDA-MB-231; [20]): > 100000 nM | GI50 (MDA-MB-468): 15 nM | CC50 (MDA-MB-468; [20]): > 100000 nM
